TbHK1 inh: T. brucei hexokinase 1 inhibition. 0.11% of 220,000 active. recombinant TbHK1, G6PDH-coupled NADH A340. inhibition, % at 10 µM;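 active = inhibition of 50% or more in the single-dose primary screen; inactive = inhibition below 50%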
Hck-Nef inh: blocks Nef-activated human Hck kinase; inhibition, % at 20 µM; 0.68% of 220,000 active; Recombinant Hck-YEEI plus Nef, Z-Lyte FRET kinase assay; P08631;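 active = Hck-Nef kinase inhibition above about 50%, limit read from the data; inactive = inhibition below that limit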;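 also: 0% = DMSO with Hck plus Nef and 100% = Hck alone without Nef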
Wee1 degr inh: blocks degradation of human Wee1 kinase; HeLa Luc-Wee1K328M stability, luciferase luminescence; 100% = proteasome inhibitor MG132 effect; reporter increase, % at 5 µM; P30291; AID 1321; 1.2% of 220,000 active;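 active = activation above the mean of all tested compounds plus 3 SD, set per screening run, cut at about 8.8% in these data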;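 also: cells exposed to compound for 20 h before luminescence read; 0% = DMSO alone and 100% = MG132 at 30 µM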
14-3-3 Bad PPI: disrupts binding of bovine 14-3-3 zeta to phospho-Bad peptide. TR-FRET 14-3-3zeta/Dy647-pBad peptide displacement, 1 h. inhibition, % at 21.7 µM. 0.71% of 220,000 active. AID 781;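 active = inhibition above about 70%, limit read from the data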;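 also: 0% = full 14-3-3 plus peptide FRET controls and 100% = background without 14-3-3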
Target sequence (P63103 whole entry, looked up): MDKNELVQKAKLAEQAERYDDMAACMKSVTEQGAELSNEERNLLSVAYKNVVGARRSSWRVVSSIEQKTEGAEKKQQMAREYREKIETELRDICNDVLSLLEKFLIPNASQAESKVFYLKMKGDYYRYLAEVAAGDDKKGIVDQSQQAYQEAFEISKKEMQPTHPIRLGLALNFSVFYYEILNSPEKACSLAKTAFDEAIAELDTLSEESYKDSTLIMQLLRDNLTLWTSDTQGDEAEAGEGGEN
MDM2 E3 inh: inhibitors of human Mdm2 E3 ubiquitin ligase; AID 1230; Q00987; 0.11% of 210,000 active; signal enhancement, % at 5 µM; cell-based MDM2 ubiquitination luciferase reporter, 2 h; 0 = plate control, 100 = twice control, blank-subtracted;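 active = signal enhancement of 30% or more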;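 also: luminescence tracks abundance of the self-degrading MDM2-luciferase fusion protein; higher signal means inhibition of MDM2 E3 ligase activity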
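System: stable MDM2–luciferase fusion reporter cells / Input: 2000 cells seeded into each well / Schedule: 4 h settle plus 2 h compound, 37 °C / Compound: single-point 5 µM / Buffer or medium: cells held in DMEM / Benchmarks: control and blank well means / Evaluation: percent signal gain over controls, blank-subtracted / Measured by: luciferase luminescence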
Hck-Nef confirm: confirmation of Hck-Nef kinase inhibitors. shares compounds with Hck-Nef inh. Recombinant Hck-YEEI:Nef, Z-Lyte FRET kinase assay. calls only at 10 µM. 28% of 1,300 active. AID 463188;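 active = average inhibition of at least 50%, with Z-scores no higher than 3 in both the phospho-tyrosine peptide and fluorescence counterscreens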
Starred values were filed as active, the others as inactive; i = inactive; x = not tested or not shown; + = active, no number; [ ] = remark or other dose. Sampled rows, rich in hits. Any-hit rate of the full collection: about 2.7%.

SMILES	TbHK1 inh	Hck-Nef inh	Wee1 degr inh	14-3-3 Bad PPI	MDM2 E3 inh	Hck-Nef confirm
CN1C(=O)NC(c2ccccc2)C2=C1CN(c1ccc3ccccc3c1)C2=O (stereo not given)	-9.7	103.4*	-0.1	83.8*	-15.3	+
Cc1ccc(OCC(=O)N/N=C/c2cn(C)c3ccccc23)cc1	-31.1	11.0	9.2*	0.5	-1.7	x
CCc1cc2c(C)cc(=O)oc2cc1OC(=O)C1CCCN1C(=O)OC(C)(C)C (stereo not given)	-5.8	74.9*	0.7	1.0	-0.6	i
COc1cccc(NC(=S)NN=C2CCCCCC2)c1	13.2	15.2	-2.3	-18.9	-23.5	x
Cc1cccc(NC2=C(NCCO)C(=O)c3ccccc3C2=O)c1	-2.5	12.2	9.3*	-16.9	-16.9	x
Cc1c(/C=N/NC(=O)C(C)(C)Oc2ccc(Cl)cc2)cnn1C	-2.6	0.6	9.9*	17.9	-18.1	x
O=C(O)c1ccc(N2C(=O)/C(=C/C=C/c3ccccc3)SC2=S)cc1	4.5	16.7	-3.7	-8.1	-6.5	x
N#CC1=C(N)SC(N)=C(C#N)C1c1ccnc2ccccc12	-16.4	1.2	-2.9	0.9	-8.8	x
O=S(=O)(Cc1ccccc1Cl)NCc1ccccc1	1.7	4.7	-1.2	-12.8	2.7	x
O=C(Nc1ccc(CN2CCOCC2)cc1)c1cc2ccccc2o1	-6.2	1.3	10.3*	-5.8	-49.1	x
Cc1cc(C)nc(-n2ncc3c2CC(c2cccc(Cl)c2)CC3=O)n1 (stereo not given)	2.7	14.9	0.8	-15.7	-11.7	x
O=C1CC(c2cccc(Cl)c2)CC(O)=C1C=NC1CCCC1 (stereo not given)	3.5	6.2	-2.3	-4.1	32.2*	x
COc1ccc(CC(=O)Nc2cccc(C(=O)Nc3cccc(C)c3)c2)cc1	-5.0	17.1	3.5	-11.4	-3.5	x
ClC(Cl)(c1nnnn1-c1ccccc1)c1nnnn1-c1ccccc1	15.0	-7.8	-2.7	21.6	0.3	x
O=C1N(Cc2cccc(Cl)c2)C[C@@H]2C[C@@H](c3ccccn3)N3CCC[C@@]123	5.2	13.0	9.4*	3.9	-22.0	x
O=C1NC(=Nc2ccc(O)cc2)S/C1=C/c1ccco1	-8.6	81.0*	8.5	-10.6	14.6	i
COc1ccc(-c2ccc(/C=N/NC(=O)Cc3nnc(N)s3)o2)cc1Cl	-53.7	78.5*	7.6	-0.3	-12.1	i
CN1CCCC(C#CC(O)(c2ccccc2)c2ccccc2)C1 (stereo not given)	7.9	25.7	-2.5	-2.1	-5.6	x
Cc1ccc(N/N=C/c2c(C)c(C#N)c(=O)n(C)c2O)cc1C	-31.5	77.2*	2.1	-15.0	-8.8	i
CCOc1ccc(N(CC(=O)NC(C(C)C)C(C)C)S(=O)(=O)c2ccc(OC)c(OC)c2)cc1	-4.7	-8.7	3.9	-1.4	-11.4	x
CCN(c1ccccc1)S(=O)(=O)c1ccc(Cl)c(NC(=O)COC(=O)c2ccc(O)cc2)c1	-9.7	-0.8	3.5	12.9	-8.5	x
COc1ccc(-c2cc(=O)c3c(O)c(OC)c(O)cc3o2)cc1	-16.5	67.4*	3.5	-2.4	-45.7	i
CCCCCCP(=O)(O)c1ccccc1	2.5	-1.5	-0.1	24.9	-29.6	x
Cc1ccc(-n2cc(C(=O)c3ccc(N4CCN(C)CC4)cc3)nn2)cc1Cl	-16.3	16.3	-2.0	17.4	-12.1	x
CCOc1ccc(N=Nc2c(N)[nH][nH]c2=O)cc1	-10.0	12.2	3.4	-7.8	-18.7	x
SMILES	TbHK1 inh	Hck-Nef inh	Wee1 degr inh	14-3-3 Bad PPI	MDM2 E3 inh	Hck-Nef confirm
Cc1ccc([N+](=O)[O-])cc1NC(=O)CCCOc1ccccc1	0.8	-0.3	-1.3	6.1	16.9	x
COC(=O)c1sc(SC)c(-c2ccon2)c1C	-9.5	-0.6	2.7	-5.3	-14.9	x
CCCC1C2C(=O)N(c3ccc(OC)cc3)C(=O)C2ON1c1ccccc1 (stereo not given)	-3.6	-2.2	1.3	89.8*	x	x
c1ccc(-c2nccc(-c3ccc(-n4cnc5ccccc54)cc3)n2)cc1	15.7	101.8*	-2.0	95.8*	-6.7	i
N#Cc1cc([N+](=O)[O-])ccc1NC(=O)COC(=O)CC1CCCC1	-9.7	18.5	6.2	-1.8	x	x
Cc1cc(NC(=O)c2cc3n(n2)C(C(F)(F)F)CC(c2ccco2)N3)no1 (stereo not given)	4.0	6.1	9.9*	5.6	-12.6	x
O=C1/C(=C/c2ccco2)CCc2ccccc21	-1.1	100.1*	-2.6	12.8	-18.0	i
CCOC(=O)C(NCCCO)c1ccccc1 (stereo not given)	-4.2	2.2	-2.9	23.9	-8.0	x
O=C1CSC(=S)N1/N=C/c1ccc(Cl)c([N+](=O)[O-])c1	-9.0	80.2*	1.3	-3.0	-8.5	+
CC(=O)Nc1ccc2c(c1)C(=O)c1ccccc1C2=O	-6.3	0.4	-2.4	8.7	-25.6	x
CCn1nc(C)c(NC(=O)/C=C/c2ccc(OC)c(COc3ccc(Cl)cc3Br)c2)c1C	-5.9	98.7*	-0.9	76.9*	-6.3	i
O=C(N/N=C\c1ccc(F)cc1)c1ccc(Cn2cc(Br)c([N+](=O)[O-])n2)o1	-9.9	62.2*	-1.6	17.9	3.8	+
CC1(C)Cc2nc(N3CCCC3)c(C#N)cc2CO1	-3.2	73.9*	-0.7	-3.9	-8.1	i
Cc1c(Br)c(O)c(Br)c2sc(=O)oc12	3.1	1.6	-2.5	10.2	-8.0	x
COc1ccc(N=Nc2c(C)[nH][nH]c2=O)cc1	-8.2	59.8*	-0.3	-1.8	-15.2	i
COc1ccc(-c2nc(N3CCOCC3)nc3n[nH]c(N)c23)cc1	-7.0	64.3*	-3.0	1.4	-18.0	+
COc1ccc2cc(C(=O)C3CCCN(C(=O)/C=C/c4ccccn4)C3)ccc2c1 (stereo not given)	-11.6	3.5	-1.1	-1.9	6.6	x
COC(=O)NC(=S)Nc1ccc(Oc2ccc(Cl)cc2Cl)c(Cl)c1	-7.4	0.4	0.4	1.8	x	x
CCN(CC)c1ccc(-c2nnc(SCC(=O)Nc3ccccc3C#N)n2-c2ccccc2)cc1	-21.6	66.0*	1.7	10.7	-77.2	+
COc1cc(-c2cc(=O)c3c(O)cc(O)cc3o2)ccc1O	-6.2	54.3*	-0.7	-3.4	-6.8	i
Cc1cccc(-n2cnc(C(=O)N/N=C\c3ccc(Br)cc3)c2)n1	-0.3	80.0*	-1.5	48.5	-11.7	i
CCCN=C(C)C1=C(O)c2ccccc2C1=O	-15.5	5.7	9.1*	-5.8	-8.9	x
c1ccc(-c2nccc(-c3ccc4c(c3)OCO4)n2)cc1	-3.8	20.6	-0.5	3.5	-19.2	x
COc1ccc(OC)c(CC(NC(C)=O)C(=O)NC2CCN(c3cc(C)nc4ncnn34)CC2)c1 (stereo not given)	1.8	15.0	-0.9	-11.1	-2.6	x
CC(=O)Nc1cccc(NC(=O)CSc2nnnn2-c2ccc3c(c2)OCO3)c1	-3.9	27.0	2.0	2.2	x	x

Screening results as filed in PubChem BioAssay.
